High-throughput results deposited in PubChem BioAssay by Johns Hopkins Ion Channel Center.
MrgX1 allo act: allosterically activates human MrgX1 receptor signaling. Q96LB2. MrgX1-HEK293, Fluo-4 calcium flux, FDSS; hits give high values. B-score at 10 µM. 0.63% of 310,000 active. AID 588675;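 active means plate-corrected calcium response at least 3 library SD above typical, normal starting fluorescence, not activating the receptor alone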;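 further: compound read alongside a low EC10 to EC30 dose of BAM8-22 agonist; peak minus trough fluorescence over baseline measured at the second addition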
Target sequence (Q96LB2 whole entry, looked up): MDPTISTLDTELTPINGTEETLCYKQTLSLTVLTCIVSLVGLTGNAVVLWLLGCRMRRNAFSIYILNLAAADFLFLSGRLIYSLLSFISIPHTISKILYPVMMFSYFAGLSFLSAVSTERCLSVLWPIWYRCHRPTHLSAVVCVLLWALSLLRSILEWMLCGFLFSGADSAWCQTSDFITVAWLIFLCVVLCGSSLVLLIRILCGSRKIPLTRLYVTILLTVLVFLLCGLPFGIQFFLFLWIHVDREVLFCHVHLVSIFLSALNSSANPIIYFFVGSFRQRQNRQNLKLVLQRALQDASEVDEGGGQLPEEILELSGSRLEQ
MrgX1 ag: agonists of human MrgX1 receptor. 0.44% of 310,000 active. MrgX1-HEK293 cells, Fluo-4 calcium fluorescence, agonist mode; hits give high values. B-score at 10 µM. Q96LB2;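 active means calcium response B-score plate-corrected fluorescence ratio at least 3 library SD, with starting fluorescence B-score inside 5 SD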
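Test system: HEK293 cells stably expressing human MrgX1 receptor; Input: fifteen thousand cells per well; Dosing: compound delivered in addition one of three; Schedule: overnight seeding, then 1 h dark dye loading; Technique: Fluo-4 NW calcium fluorescence; Measure: B-scored fluorescence response ratio; Controls: positive and negative controls per plate.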
RGS4 block: inhibitors of human RGS4; HEK293 M3R/RGS4 inducible, Fluo-4 calcium flux; hits give high values; triggered by carbachol at its EC20; P49798; AID 463165; B-score at 10 µM; 0.45% of 310,000 active;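 active means B-score, a plate-corrected calcium signal, over three deviations above library mean, with baseline fluorescence within five deviations of library mean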;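 further: RGS4 expression induced by doxycycline in cells with stable M3 receptor; B-score is computed from the integrated fluorescence ratio over baseline after carbachol; higher B-score means a larger calcium signal and so more RGS4 inhibition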
RGS4 pot: potentiators or activators of RGS4; HEK293 M3R/inducible RGS4, carbachol calcium flux Fluo4; hits give low values; 0.92% of 310,000 active; B-score at 10 µM;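 active means B-score of the integrated calcium signal more than 4 SD below the library mean, with starting fluorescence not abnormally high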;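 further: negative B-score means reduced calcium response which marks RGS4 activation or potentiation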
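System – HEK293 FlpIn-TREx cells, stable M3R, doxycycline-inducible RGS4 · Reagent – ECmax carbachol challenge · Times – compound preincubation 20 min at room temperature before agonist · Technique – Fluo4 fluorescence kinetic imaging of calcium · Measure – B score of integrated Fluo4 ratio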
MrgX1 antag: blocks BAM8-22 activation of human MrgX1 receptor | MRGX1-HEK293 calcium flux, Fluo-4, BAM8-22 antagonism; hits give low values | B-score at 10 µM | 1.3% of 310,000 active | AID 588676;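 active means calcium-response B-score plate-corrected more than 3 library SD below zero, starting fluorescence within 5 deviations, no agonist response on first addition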;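 further: peak minus trough fluorescence over baseline after final BAM8-22 challenge near maximal dose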
RGS4 activ val: confirmation of RGS4 activators | shares compounds with RGS4 pot | HEK293 M3R/RGS4 inducible, carbachol calcium flux Fluo4 | inhibition, % at 10 µM | 89% of 1,100 active;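 active means inhibition above 3 SD of the buffer control wells, cut at about 41% in these data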;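 further: signal is the integrated peak-minus-minimum Fluo4 fluorescence over baseline ratio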
RGS4 act ctr: activity in cells without induced RGS4 expression; shares compounds with RGS4 pot; HEK293 M3R non-induced RGS4, Fluo4 calcium flux; after carbachol challenge at its EC90; inhibition, % at 10 µM; 82% of 1,100 active; AID 602283;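 active means inhibition exceeding 3 SD of buffer-only control wells, cut at about 26% in these data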;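 further: percent drop in integrated peak-minus-baseline over baseline Fluo4 ratio after carbachol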
* marks the source's active call; other numbers are inactive results; i = inactive; / = no result given. An excerpt weighted towards active compounds, which were near 3.5% of everything screened.

SMILES | MrgX1 allo act | MrgX1 ag | RGS4 block | RGS4 pot | MrgX1 antag | RGS4 activ val | RGS4 act ctr
O=C(Nc1ccc(Oc2ccccc2)nc1)C1CCCCN1Cc1ccc(O)cc1 (stereo unspecified) | i | i | i | -8.2* | i | 74* | 28*
CCOc1ccc(NC(=O)NC2CCS(=O)(=O)C2)cc1 (stereo unspecified) | i | i | i | i | i | / | /
O=C1CSC2(C(=O)N3CCCc4cccc2c43)N1c1cccc(C(F)(F)F)c1 (stereo unspecified) | i | i | i | -8.2* | i | 90* | 76*
N#Cc1c(N2CCN(C(=O)c3ccccc3)CC2)nc(-c2ccccc2)c2c1CCCC2 | i | i | i | -7.9* | i | 90* | 54*
O=C(OCCN1CCCC1)C1(c2ccccc2)CCCC1 | / | / | i | -9.3* | / | 94* | 93*
O=C1CCCC/C1=C\Nc1ccc(C(=O)O)c(O)c1 | i | i | i | i | i | / | /
CC(C)NC(=O)CN1CCN(Cc2nc(C(c3ccccc3)c3ccccc3)no2)CC1 | i | i | i | -7.6* | i | 92* | 58*
Nc1c(C(=O)c2ccccc2)sc2nsc(SCCN3CCCC3)c12 | i | i | i | i | i | / | /
C=CCN1CCN(C(=O)c2cc3c(s2)CCC(CC)C3)CC1 (stereo unspecified) | i | i | i | i | i | / | /
Cc1cccc(NC(=O)C2CCCN(C(=O)Nc3ccc(F)cc3)C2)c1 (stereo unspecified) | i | i | i | i | i | / | /
COc1ccc(C(=O)c2sc3nc(C)cc(-c4cccs4)c3c2N)cc1OC | i | i | i | -8.7* | i | 83* | 71*
COc1ccc(CN2CCN(C(=O)CC(C)C)CC2)cc1 | i | i | i | i | i | / | /
O=C(NCCSCc1ccccc1)c1ccc(C2SCC(=O)N2Cc2ccccc2)cc1 (stereo unspecified) | i | i | i | -11* | i | 88* | 42*
CNC(=O)C1CC(=O)N(Cc2ccc3c(c2)OCO3)C(=Nc2ccc(OC)cc2)S1 (stereo unspecified) | i | i | i | -11* | i | 0 | 0
COC(=O)c1ccc(OCCN2CCCCCC2)cc1 | i | i | i | -7.8* | i | 66* | 84*
Cc1nc(=S)c2c([nH]1)-c1ccccc1CC21CCCCC1 | i | i | i | i | i | / | /
CCOC(=O)c1nnn(-c2nonc2-n2cccc2)c1CN1CCC(C)CC1 | i | i | i | -8* | i | 72* | 0
C[C@H](O)C(=O)C1=Nc2c(nc(N)[nH]c2=O)NC1 | i | i | / | / | i | / | /
C#CCSc1nnc(-c2ccc(C)cc2)o1 | i | i | i | i | i | / | /
Cn1c(-c2ccc3c(c2)OCO3)cnc1NCc1cccc(Cl)c1 | i | i | i | -8.9* | i | 86* | 44*
Cc1cccc(-n2ncc3c(NC(C)C)ncnc32)c1 | i | i | i | i | i | / | /
Cc1cccc(C(C)C)c1NC(=O)CN1C(=O)NC2(CCc3ccccc32)C1=O (stereo unspecified) | i | i | i | i | i | / | /
Cc1ccc2oc(=O)c3cc(C(=O)NCCCN4CCc5ccccc5C4)sc3c2c1 | i | i | i | -7.7* | i | 51* | 84*
Cc1cccc(N2CCN(C(=O)COc3cc(=O)n(C)c4ccccc34)CC2)c1C | i | i | i | i | i | / | /
COc1ccc(-c2csc3ncnc(N4CCN(S(=O)(=O)c5cccs5)CC4)c23)cc1 | i | i | i | -8.2* | i | 42* | 84*
CC(=O)c1cccc(S(=O)(=O)NC2CCCCCC2)c1 | i | i | i | i | i | / | /
CCCCCCCCCCOC(=O)Cn1c(COc2ccc(OC)cc2)[n+](C)c2ccccc21 | i | i | i | -9.1* | -9.1* | / | /
